Experimental data: ChEMBL document CHEMBL4732018, “Design, synthesis, and biological evaluation of pyrazole-linked aloe emodin derivatives as potential anticancer agents” (RSC Med Chem, 2021)

Tests used:
HepG2 = assay: Anticancer activity against human HepG2 cells assessed as cell growth inhibition measured after 48 hrs by MTT assay; format: functional, cell-based; conditions: HepG2, 48 h
Method in brief: (§1)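 MTT test on ATCC lines grown in RPMI with 10% FBS and antibiotic/antimycotic at 37 °C in 5% CO₂. Cells were seeded at 4 x 10^3/well and treated for 48 h at 2.5, 5, 10 and 20 µM, from DMSO stocks diluted in medium. MTT (10 mg/mL stock) was then added for 3 h and absorbance read at 540 nm. IC50 derived; three independent experiments.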

HEK293 = assay: Cytotoxicity against human HEK293 cells assessed as cell growth inhibition measured after 48 hrs by MTT assay; format: cell-based; conditions: HEK293, 48 h; method in brief: as §1
B16-F10 = assay: Anticancer activity against mouse B16-F10 cells assessed as cell growth inhibition measured after 48 hrs by MTT assay; format: functional, cell-based; conditions: B16-F10, 48 h; method in brief: as §1
MCF7 = assay: Anticancer activity against human MCF-7 cells assessed as cell growth inhibition measured after 48 hrs by MTT assay; format: functional, cell-based; conditions: MCF7, 48 h; method in brief: as §1
MDA-MB-231 = assay: Anticancer activity against human MDA-MB-231 cells assessed as cell growth inhibition measured after 48 hrs by MTT assay; format: functional, cell-based; conditions: MDA-MB-231, 48 h; method in brief: as §1

## CCOC(=O)c1c(-c2cc(O)c3c(c2)C(=O)c2cccc(O)c2C3=O)nn(-c2ccccc2C)c1C(=O)OCC
HepG2
  IC50: 1.35 µM
HEK293
  IC50: 2.47 µM
B16-F10
  IC50: 1.57 µM
MCF7
  IC50: 1.13 µM
MDA-MB-231
  IC50: 7.56 µM

## CCOC(=O)c1c(-c2cc(O)c3c(c2)C(=O)c2cccc(O)c2C3=O)nn(-c2ccc(OC)cc2)c1C(=O)OCC
HepG2
  IC50: 5.68 µM
HEK293
  IC50: 10.1 µM
B16-F10
  IC50: 2.15 µM
MCF7
  IC50: 3.86 µM
MDA-MB-231
  IC50: 4.7 µM

## CCOC(=O)c1c(-c2cc(O)c3c(c2)C(=O)c2cccc(O)c2C3=O)nn(-c2ccc(Cl)cc2)c1C(=O)OCC
HepG2
  IC50: 2.16 µM
HEK293
  IC50: 1.09 µM
B16-F10
  IC50: 3.9 µM
MCF7
  IC50: 3.96 µM
MDA-MB-231
  IC50: 6.2 µM

## COC(=O)c1c(-c2cc(O)c3c(c2)C(=O)c2cccc(O)c2C3=O)nn(-c2ccc(OC(F)(F)F)cc2)c1C(=O)OC
HepG2
  IC50: 2.29 µM
HEK293
  IC50: 6.84 µM
B16-F10
  IC50: 6.09 µM
MCF7
  IC50: 1.16 µM
MDA-MB-231
  IC50: 3.68 µM
